Screens from PubChem BioAssay.
APJ antag = antagonists of human apelin receptor APJ, primary screen, CHO-K1 cells, beta-arrestin complementation, luminescence; AID 2521, 2010; inhibition, % at 20 µM; hit rate 0.32% among 330,000;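 active means inhibition above about 40% at 20 µM, limit read from the data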;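 further: cells challenged with 10 nM apelin-13 agonist together with compound; plate controls were apelin-13 plus DMSO wells for no effect and DMSO wells lacking apelin-13 for full effect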
CXCR6 block = CXCR6 receptor inhibitors, primary screen, cell-based, beta-arrestin, luminescence, CHO-K1 PathHunter, 1536-well; C-X-C chemokine receptor type 6 (Homo sapiens), O00574; inhibition, % at 20 µM; hit rate 0.36% among 360,000; in the data active means inhibition above about 34%, passing the limit was not always enough;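 further: antagonist mode with CXCL16 agonist at 10 nM final; 0% = 10 nM CXCL16 with DMSO and 100% = unstimulated wells without agonist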
HTR2A ag = mouse Htr2a agonists via beta-arrestin recruitment, primary screen, cell-based, luminescence; hit rate 0.66% among 360,000; CHO-K1 mHTR2A beta-arrestin complementation; percent of 30 µM serotonin response; AID 624169, 2012; activation, % at 7.6 µM; 5-hydroxytryptamine receptor 2A (Mus musculus), P35363;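 active means activation above a run cutoff, the mean activation of all tested compounds plus 3 SD, cut at about 14% in these data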;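 further: 0% = plate median of compound wells and 100% = 30 µM serotonin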
EBI2 block = EBI2 receptor antagonists, beta-arrestin recruitment, primary screen, cell-based, luminescence, 7a,25-OHC stimulation, uHTS; hit rate 0.81% among 360,000; inhibition, % at 5 µM; 7a,25-OHC stimulated; G-protein coupled receptor 183 (Homo sapiens), P32249; in the data active means inhibition above about 38%;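 further: enzyme fragment complementation signal reports receptor beta-arrestin coupling in cells; 0% = agonist plus DMSO wells and 100% = wells without agonist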
Target sequence (P32249 whole entry, looked up, the tested form may be a part): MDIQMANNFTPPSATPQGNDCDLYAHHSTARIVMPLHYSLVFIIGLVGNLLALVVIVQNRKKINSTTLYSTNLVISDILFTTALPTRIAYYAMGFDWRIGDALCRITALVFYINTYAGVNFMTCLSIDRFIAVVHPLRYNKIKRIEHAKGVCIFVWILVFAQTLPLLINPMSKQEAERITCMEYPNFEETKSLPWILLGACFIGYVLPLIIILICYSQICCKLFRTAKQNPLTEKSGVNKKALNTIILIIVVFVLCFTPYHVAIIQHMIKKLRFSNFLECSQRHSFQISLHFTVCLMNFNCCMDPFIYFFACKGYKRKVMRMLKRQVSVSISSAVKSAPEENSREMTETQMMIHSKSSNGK
CCR6 antag = CCR6 receptor antagonists, primary screen, cell-based, CHO-K1, luminescence, beta-arrestin, uHTS. C-C chemokine receptor type 6 (Homo sapiens), P51684. CHO-K1 CCR6 PathHunter beta-arrestin, CCL20-stimulated. inhibition, % at 20 µM. hit rate 0.49% among 340,000. AID 493098, 2011;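 active means compounds whose inhibition of the agonist-driven luminescence signal at 20 µM reaches about 50%, limit read from the data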;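 further: cells stimulated with CCL20 at 14 nM final; plate controls were DMSO with CCL20 for no effect and DMSO without agonist for full effect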
APJ agonist = agonists of human apelin receptor APJ, primary screen, CHO-K1 cells, PathHunter beta-arrestin, luminescence; activation, % at 20 µM; 0% DMSO wells, 100% apelin; P35414; hit rate 0.11% among 330,000;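 active means activation more than six SD over the plate average, tested at 20 µM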;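 further: 0% = DMSO alone and 100% = apelin-13 at 10 nM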
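Assay system: CHO-K1 cells stably expressing ProLink-tagged human APJ and arrestin–beta-gal acceptor. Compound dosing: 20 µM single point, 1% DMSO. Times: 16-18 h seeding, 90 min dark compound exposure, 60 min detection. Detection: beta-gal luminescence. Evaluation: APJ–arrestin association signal. Controls: negative DMSO alone, positive Apelin-13 at 10 nM.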
OPRM1 ag = OPRM1 agonists via beta-arrestin recruitment, confirmation, counter-screen for mouse HTR2A agonist project, cell-based, luminescence, single concentration; shares compounds with HTR2A ag; activation, % at 9.3 µM; hit rate 5.3% among 2,300; U2OS OPRM1 beta-arrestin PathHunter; DMSO 0%, DAMGO 9.3 µM 100%;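 active means mean activation above the mean of DMSO-only wells plus 3 SD, cut at about 0.5% in these data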
m5-HT2A ag conf = mouse HTR2A agonists, beta-arrestin recruitment, confirmation, cell-based, luminescence, CHO-K1 PathHunter, triplicate; activation, % at 7.6 µM; shares compounds with HTR2A ag; DMSO 0%, 30 µM serotonin 100%; hit rate 19% among 2,300; AID 624381, 2012;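 active means mean activation across triplicates above the hit threshold derived in the original primary screen, cut at about 15% in these data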
* hit, by the source's call. Hits are enriched below; roughly 2.1% of the tested compounds scored in any of these assays.

Screening CC1(C(=O)NCC2CC2)Cc2c(-c3cccc(C(N)=O)c3)ccnc2O1 (stereo unspecified) returned CXCR6 block -6, HTR2A ag 14*, EBI2 block -2, OPRM1 ag -1 and m5-HT2A ag conf -1.
`COc1cc(S(=O)(=O)NCc2ccc3c(c2)OCO3)c(OC)cc1C` gave APJ antag 7, CXCR6 block 1, HTR2A ag -2, EBI2 block -3, CCR6 antag 2 and APJ agonist -2.
CC(COc1ccccc1)N1CCC(CO)(Cc2ccccc2)CC1 (stereo unspecified) was read as APJ antag 3, CXCR6 block 7, HTR2A ag 29*, EBI2 block 5, CCR6 antag 6, APJ agonist -6, OPRM1 ag 0 and m5-HT2A ag conf 73*.
CCOC(=O)Cc1csc(NC(=O)CCCC(=O)O)n1 was read as APJ antag -4, CXCR6 block 2, HTR2A ag 4, EBI2 block -1, CCR6 antag -6 and APJ agonist -4.
For CCN(CC)CCCN=C1N[C@@H](c2cccc(C(F)(F)F)c2)C(C(=O)OC)=C(C)N1CC the results were APJ antag 11, CXCR6 block 8, HTR2A ag 4, EBI2 block -18, CCR6 antag 5 and APJ agonist -3.
O=C(NCC(=O)N(c1cccnc1)C(C(=O)NCc1ccco1)c1ccccc1)c1ccco1 (stereo unspecified) was read as APJ antag 11, CXCR6 block 1, HTR2A ag 15*, EBI2 block -7, CCR6 antag 10, APJ agonist -1, OPRM1 ag 0 and m5-HT2A ag conf 10.
For Cc1nc(Cc2nnc(SC(C)C(=O)N3c4ccccc4NC(=O)C3(C)C)o2)cs1 (stereo unspecified) the results were CXCR6 block -4, HTR2A ag -15, EBI2 block -5 and CCR6 antag 1.
CCCCN(C=O)c1c(CC)nc2c(OCC(=O)N3CCOCC3)cccn12 was read as CXCR6 block -3, HTR2A ag 16*, EBI2 block -3, OPRM1 ag 0 and m5-HT2A ag conf -3.
`O=C(c1cccs1)N1CCN(Cc2ccccc2)CC1` gave APJ antag -3, CXCR6 block 1, HTR2A ag 28*, EBI2 block -4, CCR6 antag 0, APJ agonist -2, OPRM1 ag 0 and m5-HT2A ag conf 93*.
O=C(Nc1nc2ccccc2s1)c1ccc(F)cc1 was read as APJ antag -21, CXCR6 block 3, HTR2A ag 53*, EBI2 block 8, CCR6 antag -2, APJ agonist 0, OPRM1 ag 0 and m5-HT2A ag conf -3.
N#Cc1ccccc1Cn1c(=O)n(CCCC(=O)NCc2ccc3c(c2)OCO3)c(=O)c2ccccc21 was read as APJ antag 9, CXCR6 block 7, HTR2A ag 15*, EBI2 block 5, CCR6 antag -6, APJ agonist 1, OPRM1 ag 0 and m5-HT2A ag conf -2.
C[C@H](CO)N1C[C@H](C)[C@@H](CN(C)Cc2ccncc2)Oc2c(NC(=O)C3CC3)cccc2C1=O was read as APJ antag 13, CXCR6 block 1, HTR2A ag 0, EBI2 block 1, CCR6 antag 4 and APJ agonist -1.
`CC(C)(C)C(=O)n1nc(-c2ccccc2)oc1=O` gave APJ antag 1, CXCR6 block -16, HTR2A ag 16*, EBI2 block -11, CCR6 antag 6, APJ agonist -1, OPRM1 ag -1 and m5-HT2A ag conf -4.
For COc1ccc(C(=O)Nc2cnc3ccccn3c2=O)cc1 the results were APJ antag -30, CXCR6 block -3, HTR2A ag 2, EBI2 block 0, CCR6 antag -6 and APJ agonist -5.
`O=C(CCN1C(=O)c2cccc3cccc(c23)C1=O)NCc1ccco1` gave APJ antag 15, CXCR6 block 2, HTR2A ag 16*, EBI2 block -6, CCR6 antag 5, APJ agonist -1, OPRM1 ag -1 and m5-HT2A ag conf -2.
`Cc1ccc(C)c(N2CCN(C(=O)Cn3c(=O)oc4cc(S(=O)(=O)N5CCCC5)ccc43)CC2)c1` gave APJ antag 1, CXCR6 block 3, HTR2A ag 29*, EBI2 block 5, CCR6 antag 8, APJ agonist -3, OPRM1 ag 0 and m5-HT2A ag conf -2.
Screening COc1ccc(OCCNc2cc(N3CCOCC3)ccc2[N+](=O)[O-])cc1 returned APJ antag -1, CXCR6 block 18, HTR2A ag -2, EBI2 block 30, CCR6 antag 19 and APJ agonist 0.
Screening O=C(Nc1ccc(Cl)c(S(=O)(=O)N2CCOCC2)c1)c1ccc(Cl)nc1 returned APJ antag -6, CXCR6 block -11, HTR2A ag 17*, EBI2 block 0, CCR6 antag 0, APJ agonist 9, OPRM1 ag 0 and m5-HT2A ag conf 0.
For CCc1cc2c(=O)n(CCC(C)C)c(=S)[nH]c2s1 the results were APJ antag -9, CXCR6 block -1, HTR2A ag 3, EBI2 block -6, CCR6 antag 5 and APJ agonist -2.
For COc1cc(C(=O)N2CCN(C3CCCCC3)CC2)cc(OC)c1OC the results were APJ antag -28, CXCR6 block 2, HTR2A ag 15*, EBI2 block 19, CCR6 antag -10, APJ agonist -1, OPRM1 ag 0 and m5-HT2A ag conf -3.
For COc1cccc(OC)c1OCC(O)CN1CCN(c2ccccc2)CC1 (stereo unspecified) the results were APJ antag 16, CXCR6 block -12, HTR2A ag 0, EBI2 block -10, CCR6 antag 9 and APJ agonist -2.
